# Laboratory results from ChEMBL document CHEMBL1165965, “Synthesis and structure-activity relationships of 1,2,3,4-tetrahydropyrido[2,3-b]pyrazines as potent and selective inhibitors of the anaplastic lymphoma kinase” (Bioorg Med Chem, 2010).
# Key:
# [1] = biological target: Tyrosine-protein kinase JAK1 (Homo sapiens) (UniProt P23458); assay: Inhibition of JAK1 JH2 pseudokinase domain at 1 uM
# How it was run: (§1)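 Single-concentration screen on the Ambit KINOMEscan platform, run against a panel of 250–400 kinases. Per-kinase inhibition was also summarized as S(90), the fraction of kinases inhibited by more than 90%.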
# [2] = biological target: Serine/threonine-protein kinase PAK 2 (Homo sapiens) (UniProt Q13177); assay: Inhibition of PAK2 at 1 uM
# [3] = biological target: Serine/threonine-protein kinase MARK2 (Homo sapiens) (UniProt Q7KZI7); assay: Inhibition of MARK2 at 1 uM
# How it was run: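 Kinase-panel screen using KINOMEscan technology, with 250–400 kinases per panel. Each compound was tested at a single concentration, and inhibition of each kinase was recorded. Selectivity was summarised as S(90), the fraction of kinases inhibited by more than 90%.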
# [4] = biological target: Tyrosine-protein kinase Blk (Homo sapiens) (UniProt P51451); assay: Inhibition of BLK at 1 uM
# How it was run: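 Ambit KINOMEscan screen at a single concentration across a 250–400 kinase panel, recorded as percent inhibition. Selectivity was expressed as S(90), the fraction of kinases inhibited >90%.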
# [5] = system: Epidermal growth factor receptor (Homo sapiens), P00533 [L858R]; assay: Inhibition of EGFR L858R mutant at 1 uM; assay type: protein assay
# Sequence of Epidermal growth factor receptor (Homo sapiens), P00533 [L858R] (P00533 whole entry L858R): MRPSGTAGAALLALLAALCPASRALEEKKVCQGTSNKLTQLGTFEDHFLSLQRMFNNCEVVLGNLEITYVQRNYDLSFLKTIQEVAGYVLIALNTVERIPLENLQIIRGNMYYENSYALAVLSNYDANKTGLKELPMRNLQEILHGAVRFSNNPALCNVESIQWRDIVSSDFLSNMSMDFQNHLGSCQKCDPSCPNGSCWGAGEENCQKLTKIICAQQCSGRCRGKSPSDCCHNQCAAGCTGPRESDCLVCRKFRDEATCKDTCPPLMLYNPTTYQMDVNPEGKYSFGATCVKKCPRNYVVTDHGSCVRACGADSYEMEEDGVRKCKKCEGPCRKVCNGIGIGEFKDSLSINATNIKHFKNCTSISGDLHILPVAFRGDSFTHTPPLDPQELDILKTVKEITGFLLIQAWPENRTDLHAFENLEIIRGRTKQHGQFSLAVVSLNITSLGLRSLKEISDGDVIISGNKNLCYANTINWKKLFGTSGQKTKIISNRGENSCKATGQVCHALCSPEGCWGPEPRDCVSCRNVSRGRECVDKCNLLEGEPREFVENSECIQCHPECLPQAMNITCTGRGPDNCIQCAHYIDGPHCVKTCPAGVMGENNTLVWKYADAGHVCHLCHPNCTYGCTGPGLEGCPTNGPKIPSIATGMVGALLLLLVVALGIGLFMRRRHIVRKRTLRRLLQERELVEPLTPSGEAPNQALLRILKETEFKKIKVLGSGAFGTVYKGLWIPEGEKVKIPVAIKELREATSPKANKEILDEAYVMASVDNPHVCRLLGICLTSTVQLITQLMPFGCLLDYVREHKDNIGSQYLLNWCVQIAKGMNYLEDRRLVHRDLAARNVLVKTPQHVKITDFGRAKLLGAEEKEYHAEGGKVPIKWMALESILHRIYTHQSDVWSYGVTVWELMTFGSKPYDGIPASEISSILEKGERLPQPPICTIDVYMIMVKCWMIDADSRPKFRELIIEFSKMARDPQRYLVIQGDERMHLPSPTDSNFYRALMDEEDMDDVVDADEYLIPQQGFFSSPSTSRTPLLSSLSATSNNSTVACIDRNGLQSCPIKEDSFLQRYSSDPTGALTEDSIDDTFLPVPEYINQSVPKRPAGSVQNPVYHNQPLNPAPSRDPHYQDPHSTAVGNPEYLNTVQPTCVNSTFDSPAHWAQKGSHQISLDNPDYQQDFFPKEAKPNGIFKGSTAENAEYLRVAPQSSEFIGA
# How it was run: (§2)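 Single-concentration screen using Ambit Bioscience KINOMEscan technology across a panel of 250–400 kinases. Per-kinase inhibition from this screen was summarized as S(90), the fraction of kinases inhibited by more than 90%.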
# [6] = biological target: T1, Mitogen-activated protein kinase kinase kinase 7 (Homo sapiens) (UniProt O43318); assay: Inhibition of TAK1 at 1 uM
# T1 sequence (whole entry): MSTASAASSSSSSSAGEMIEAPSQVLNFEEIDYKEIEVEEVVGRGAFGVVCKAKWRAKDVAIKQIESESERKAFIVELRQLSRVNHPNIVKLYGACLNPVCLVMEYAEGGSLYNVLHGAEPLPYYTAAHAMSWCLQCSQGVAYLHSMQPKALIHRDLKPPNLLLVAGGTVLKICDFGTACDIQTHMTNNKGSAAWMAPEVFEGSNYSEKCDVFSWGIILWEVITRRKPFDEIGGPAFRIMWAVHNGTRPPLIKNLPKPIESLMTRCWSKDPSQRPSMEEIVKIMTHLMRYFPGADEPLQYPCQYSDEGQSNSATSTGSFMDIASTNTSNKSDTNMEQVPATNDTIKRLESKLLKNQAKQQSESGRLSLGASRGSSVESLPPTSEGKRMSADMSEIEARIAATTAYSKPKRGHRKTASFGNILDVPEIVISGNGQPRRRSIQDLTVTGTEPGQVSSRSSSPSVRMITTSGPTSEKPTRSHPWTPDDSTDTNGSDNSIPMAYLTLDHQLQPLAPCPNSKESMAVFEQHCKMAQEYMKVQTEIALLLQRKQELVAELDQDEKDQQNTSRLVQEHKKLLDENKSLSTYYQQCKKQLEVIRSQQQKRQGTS
# [7] = biological target: Ephrin type-A receptor 7 (Homo sapiens) (UniProt Q15375); assay: Inhibition of EPHA7 at 1 uM; how it was run: as §2
# Sequence of Ephrin type-A receptor 7 (Homo sapiens) (Q15375 28-998 limits assumed): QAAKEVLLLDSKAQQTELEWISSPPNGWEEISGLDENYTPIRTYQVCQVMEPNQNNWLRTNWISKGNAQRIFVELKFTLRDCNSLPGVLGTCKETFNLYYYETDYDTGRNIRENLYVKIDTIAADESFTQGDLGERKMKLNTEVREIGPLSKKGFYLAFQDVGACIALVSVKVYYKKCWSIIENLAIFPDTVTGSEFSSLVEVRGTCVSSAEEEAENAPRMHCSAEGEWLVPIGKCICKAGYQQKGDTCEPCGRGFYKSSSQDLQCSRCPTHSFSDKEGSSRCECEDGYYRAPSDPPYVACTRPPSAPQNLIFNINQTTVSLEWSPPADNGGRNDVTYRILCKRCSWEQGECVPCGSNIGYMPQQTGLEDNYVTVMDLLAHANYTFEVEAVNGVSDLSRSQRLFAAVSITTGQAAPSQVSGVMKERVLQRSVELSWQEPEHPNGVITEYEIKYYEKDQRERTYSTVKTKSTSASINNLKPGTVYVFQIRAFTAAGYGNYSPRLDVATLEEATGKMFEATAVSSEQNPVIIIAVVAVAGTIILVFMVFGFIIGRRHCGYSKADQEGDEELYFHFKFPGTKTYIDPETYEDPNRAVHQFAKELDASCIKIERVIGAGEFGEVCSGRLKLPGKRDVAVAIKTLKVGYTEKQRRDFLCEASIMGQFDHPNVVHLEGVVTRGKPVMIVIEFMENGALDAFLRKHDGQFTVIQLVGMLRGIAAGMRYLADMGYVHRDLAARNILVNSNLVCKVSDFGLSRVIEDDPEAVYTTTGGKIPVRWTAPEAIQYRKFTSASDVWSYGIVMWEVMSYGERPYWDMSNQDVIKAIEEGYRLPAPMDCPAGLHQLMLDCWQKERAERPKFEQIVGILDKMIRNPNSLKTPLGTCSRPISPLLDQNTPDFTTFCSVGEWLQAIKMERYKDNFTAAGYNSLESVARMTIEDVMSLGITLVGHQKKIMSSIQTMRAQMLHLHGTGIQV
# [8] = biological target: Epidermal growth factor receptor (Homo sapiens) (UniProt P00533); assay: Inhibition of EGFR at 1 uM; how it was run: as §2
# Sequence of Epidermal growth factor receptor (Homo sapiens) (P00533 whole entry): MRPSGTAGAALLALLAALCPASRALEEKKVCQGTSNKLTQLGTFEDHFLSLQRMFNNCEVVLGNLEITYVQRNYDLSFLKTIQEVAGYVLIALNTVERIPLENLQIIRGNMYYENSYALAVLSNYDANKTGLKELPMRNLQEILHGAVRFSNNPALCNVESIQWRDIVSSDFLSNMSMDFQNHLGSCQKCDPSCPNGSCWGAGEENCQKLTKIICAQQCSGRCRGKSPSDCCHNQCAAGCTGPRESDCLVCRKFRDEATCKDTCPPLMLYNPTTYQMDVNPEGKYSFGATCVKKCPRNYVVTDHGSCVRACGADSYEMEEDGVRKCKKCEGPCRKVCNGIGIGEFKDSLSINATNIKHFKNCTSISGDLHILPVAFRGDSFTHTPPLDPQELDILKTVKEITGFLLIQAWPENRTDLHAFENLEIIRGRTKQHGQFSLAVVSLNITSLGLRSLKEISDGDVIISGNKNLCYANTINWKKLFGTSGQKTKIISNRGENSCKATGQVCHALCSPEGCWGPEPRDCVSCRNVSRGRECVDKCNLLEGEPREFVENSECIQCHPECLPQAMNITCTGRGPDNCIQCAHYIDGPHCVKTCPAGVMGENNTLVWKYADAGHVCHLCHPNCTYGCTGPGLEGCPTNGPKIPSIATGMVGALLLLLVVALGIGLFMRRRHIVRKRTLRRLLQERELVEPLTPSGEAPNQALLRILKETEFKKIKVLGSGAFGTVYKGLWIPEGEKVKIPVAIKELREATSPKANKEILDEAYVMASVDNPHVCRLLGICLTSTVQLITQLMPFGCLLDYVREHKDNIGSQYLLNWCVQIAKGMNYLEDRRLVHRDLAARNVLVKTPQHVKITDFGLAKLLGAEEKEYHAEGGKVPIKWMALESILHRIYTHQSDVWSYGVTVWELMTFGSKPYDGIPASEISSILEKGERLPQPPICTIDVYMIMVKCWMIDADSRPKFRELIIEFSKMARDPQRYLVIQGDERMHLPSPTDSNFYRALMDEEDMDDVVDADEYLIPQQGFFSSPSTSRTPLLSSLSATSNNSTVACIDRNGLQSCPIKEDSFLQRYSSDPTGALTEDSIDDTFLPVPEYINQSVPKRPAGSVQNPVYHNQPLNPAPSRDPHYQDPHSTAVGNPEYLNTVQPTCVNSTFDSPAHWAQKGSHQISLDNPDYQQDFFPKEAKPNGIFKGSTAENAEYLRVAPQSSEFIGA
# [9] = biological target: Mitogen-activated protein kinase 8 (Homo sapiens) (UniProt P45983); assay: Inhibition of JNK1 at 1 uM; how it was run: as §1
# Sequence of Mitogen-activated protein kinase 8 (Homo sapiens) (P45983 whole entry): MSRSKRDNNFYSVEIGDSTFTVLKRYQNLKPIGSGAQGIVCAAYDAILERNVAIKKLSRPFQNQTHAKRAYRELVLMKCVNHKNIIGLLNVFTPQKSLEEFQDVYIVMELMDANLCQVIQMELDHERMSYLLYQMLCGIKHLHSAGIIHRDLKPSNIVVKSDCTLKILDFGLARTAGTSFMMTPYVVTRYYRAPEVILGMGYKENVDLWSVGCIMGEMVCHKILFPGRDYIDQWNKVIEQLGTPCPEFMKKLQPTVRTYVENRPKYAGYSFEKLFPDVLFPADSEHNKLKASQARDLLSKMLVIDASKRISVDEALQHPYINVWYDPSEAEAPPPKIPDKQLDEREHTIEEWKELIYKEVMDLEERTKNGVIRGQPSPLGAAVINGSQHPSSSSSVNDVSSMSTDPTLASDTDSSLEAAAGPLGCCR
# [10] = biological target: T2, TGF-beta receptor type-1 (Homo sapiens) (UniProt P36897); assay: Inhibition of TGFBR1 at 1 uM
# T2 sequence (whole entry): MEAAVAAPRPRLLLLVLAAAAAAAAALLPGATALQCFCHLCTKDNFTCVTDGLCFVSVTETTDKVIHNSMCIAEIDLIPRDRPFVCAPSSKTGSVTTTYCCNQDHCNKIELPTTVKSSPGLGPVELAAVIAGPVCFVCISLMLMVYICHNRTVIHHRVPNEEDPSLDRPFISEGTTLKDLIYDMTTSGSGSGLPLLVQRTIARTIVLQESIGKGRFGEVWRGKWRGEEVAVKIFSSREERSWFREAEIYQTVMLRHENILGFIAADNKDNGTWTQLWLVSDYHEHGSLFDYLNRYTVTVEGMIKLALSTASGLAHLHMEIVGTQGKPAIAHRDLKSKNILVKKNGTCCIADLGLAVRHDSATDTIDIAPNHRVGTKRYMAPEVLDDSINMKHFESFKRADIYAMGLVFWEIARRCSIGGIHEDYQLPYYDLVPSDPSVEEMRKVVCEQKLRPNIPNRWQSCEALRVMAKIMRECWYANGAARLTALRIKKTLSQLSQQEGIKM
# [11] = biological target: T3, Membrane-associated tyrosine- and threonine-specific cdc2-inhibitory kinase (Homo sapiens) (UniProt Q99640); assay: Inhibition of PKMYT1 at 1 uM
# T3 sequence (whole entry): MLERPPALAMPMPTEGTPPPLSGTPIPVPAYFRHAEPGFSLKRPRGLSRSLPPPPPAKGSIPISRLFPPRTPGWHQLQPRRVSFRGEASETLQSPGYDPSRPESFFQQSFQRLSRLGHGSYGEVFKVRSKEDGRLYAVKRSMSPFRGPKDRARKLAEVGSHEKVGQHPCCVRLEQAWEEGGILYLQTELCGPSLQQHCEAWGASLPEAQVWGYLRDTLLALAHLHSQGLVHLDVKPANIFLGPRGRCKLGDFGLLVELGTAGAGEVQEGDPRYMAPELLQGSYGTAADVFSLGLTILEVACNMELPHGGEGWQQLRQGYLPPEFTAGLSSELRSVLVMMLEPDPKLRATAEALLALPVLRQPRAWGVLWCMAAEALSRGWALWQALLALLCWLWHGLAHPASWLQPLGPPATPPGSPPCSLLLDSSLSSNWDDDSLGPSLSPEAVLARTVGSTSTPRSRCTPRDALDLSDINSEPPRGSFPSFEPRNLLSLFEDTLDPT
# [12] = system: Phosphatidylinositol 4,5-bisphosphate 3-kinase catalytic subunit alpha isoform (Homo sapiens), P42336 [M1043I]; assay: Inhibition of PIK3CA M1043I mutant at 1 uM
# Sequence of Phosphatidylinositol 4,5-bisphosphate 3-kinase catalytic subunit alpha isoform (Homo sapiens), P42336 [M1043I] (P42336 whole entry M1043I, canonical isoform): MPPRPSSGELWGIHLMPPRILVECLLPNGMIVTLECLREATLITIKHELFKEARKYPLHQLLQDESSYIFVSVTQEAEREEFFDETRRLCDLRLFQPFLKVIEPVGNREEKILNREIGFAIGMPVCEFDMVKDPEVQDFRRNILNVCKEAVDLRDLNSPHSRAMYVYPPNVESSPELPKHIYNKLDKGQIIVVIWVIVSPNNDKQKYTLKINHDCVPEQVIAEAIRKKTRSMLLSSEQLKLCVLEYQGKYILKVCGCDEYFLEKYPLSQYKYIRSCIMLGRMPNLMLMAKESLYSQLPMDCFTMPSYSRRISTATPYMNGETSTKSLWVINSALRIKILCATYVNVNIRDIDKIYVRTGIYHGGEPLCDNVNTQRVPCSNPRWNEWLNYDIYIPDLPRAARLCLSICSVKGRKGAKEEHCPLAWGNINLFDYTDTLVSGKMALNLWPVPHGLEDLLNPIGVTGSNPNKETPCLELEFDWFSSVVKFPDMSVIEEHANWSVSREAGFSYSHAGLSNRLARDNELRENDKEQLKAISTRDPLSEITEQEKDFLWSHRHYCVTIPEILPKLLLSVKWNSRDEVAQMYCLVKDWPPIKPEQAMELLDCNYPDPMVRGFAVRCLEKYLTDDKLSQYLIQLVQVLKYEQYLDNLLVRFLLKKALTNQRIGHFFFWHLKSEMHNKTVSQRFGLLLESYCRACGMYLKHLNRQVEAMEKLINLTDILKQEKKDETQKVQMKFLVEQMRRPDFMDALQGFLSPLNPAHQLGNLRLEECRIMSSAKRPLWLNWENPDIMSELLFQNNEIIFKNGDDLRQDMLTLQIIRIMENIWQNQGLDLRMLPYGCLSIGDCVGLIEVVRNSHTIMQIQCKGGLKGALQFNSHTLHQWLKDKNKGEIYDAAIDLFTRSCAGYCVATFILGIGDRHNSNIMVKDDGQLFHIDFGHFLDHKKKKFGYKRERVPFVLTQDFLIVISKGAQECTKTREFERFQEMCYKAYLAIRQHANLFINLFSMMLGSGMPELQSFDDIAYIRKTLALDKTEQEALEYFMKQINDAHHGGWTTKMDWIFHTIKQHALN
Compound,inhibition [1] [%],inhibition [2] [%],inhibition [3] [%],inhibition [4] [%],inhibition [5] [%],inhibition [6] [%],inhibition [7] [%],inhibition [8] [%],inhibition [9] [%],inhibition [10] [%],inhibition [11] [%],inhibition [12] [%]
CN1CCN(c2ccc(-c3cnc4c(c3)N(Cc3cc(Cl)ccc3Cl)CCN4)cn2)CC1,< 50,< 50,< 50,< 50,< 50,< 50,< 50,< 50,< 50,< 50,< 50,< 50
CN1CCN(c2ccc(-c3cnc4c(c3)N(Cc3cc(Cl)ccc3C(F)(F)F)CCN4)cn2)CC1,< 50,< 50,< 50,< 50,< 50,< 50,< 50,< 50,< 50,< 50,< 50,< 50
CN1CCN(c2ccc(-c3cnc4c(c3)N(Cc3c(F)ccc(F)c3Cl)CCN4)cn2)CC1,< 50,< 50,< 50,< 50,< 50,< 50,< 50,< 50,< 50,< 50,< 50,< 50
O=C(c1ccc(-c2cnc3c(c2)N(Cc2cc(Cl)ccc2C(F)(F)F)CCN3)cc1)N1CCC(N2CCCC2)CC1,< 50,< 50,72.3,< 50,< 50,,< 50,< 50,< 50,< 50,< 50,
COC1CCN(C(=O)c2ccc(-c3cnc4c(c3)N(Cc3cc(Cl)ccc3C(F)(F)F)CCN4)cc2)CC1,< 50,< 50,< 50,< 50,< 50,,< 50,< 50,< 50,< 50,< 50,
FC(F)(F)c1ccc(Cl)cc1CN1CCNc2ncc(-c3ccnc(N4CCNCC4)c3)cc21,< 50,< 50,< 50,< 50,< 50,< 50,< 50,< 50,< 50,< 50,< 50,< 50
CN1CCN(c2ccc(-c3cnc4c(c3)N(Cc3cc(F)ccc3F)CCN4)cn2)CC1,< 50,< 50,< 50,< 50,< 50,< 50,< 50,< 50,< 50,< 50,< 50,< 50
O=C(c1ccc(-c2cnc3c(c2)N(Cc2cc(Cl)ccc2C(F)(F)F)CCN3)cc1)N1CCCCC1,< 50,< 50,< 50,< 50,< 50,,< 50,< 50,< 50,< 50,< 50,
CC(=O)N1CCN(c2cc(-c3cnc4c(c3)N(Cc3cc(Cl)ccc3C(F)(F)F)CCN4)ccn2)CC1,< 50,< 50,66,< 50,< 50,< 50,< 50,< 50,< 50,< 50,< 50,< 50
O=C(O)c1ccc(-c2cnc3c(c2)N(Cc2cc(Cl)ccc2C(F)(F)F)CCN3)cc1,< 50,< 50,85,< 50,< 50,,< 50,< 50,< 50,< 50,< 50,
